Positions of bridges follow the written chain, without caps; N, C: chain ends. Non-standard residues stand in square brackets, D forms with d. Residues, ends and D or L forms follow the SMILES beside them. hCys = N[C@@H](CCS)C(=O)O

The species named for one assay is Oryctolagus cuniculus. Put plainly: Relative binding potency towards vasorelaxant binding site compared to AP(103-126). The method in brief:
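Varied unlabeled peptide concentrations; started by adding membranes; 30 min at 25 °C. Filtration with ice-cold buffer, then gamma counting. Nonspecific binding measured with 10^-6 M unlabeled reference peptide. Specific binding fitted by nonlinear least squares.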

The test system of assay [1] is Atrial natriuretic peptide receptor 3 (Oryctolagus cuniculus). Kind of assay: Relative binding potency towards non-vasorelaxant binding site compared to AP(103-126).
The nature of assay [2]: Vasorelaxant activity in norepinephrine-contracted rabbit aortic rings, compared to AP(103-126). Format: functional, Oryctolagus cuniculus, Aorta.

In the case of `CC[C@H](C)[C@H](NC(=O)[C@H](CC/N=C(/N)NO)NC(=O)[C@H](CC(=O)O)NC(=O)[C@@H](NC(=O)[C@H](CCN=C(N)N)NC(=O)[C@H](CSCNC(C)=O)NC(=O)CNC(=O)[C@H](Cc1ccccc1)NC(=O)[C@H](CSCNC(C)=O)NC(=O)[C@H](CO)NC(=O)[C@@H](N)CO)[C@@H](C)CC)C(=O)NCC(=O)N[C@@H](C)C(=O)N[C@@H](CCC(N)=O)C(=O)C1SSC[C@@H](C(=O)N[C@@H](CC(N)=O)C(=O)CN[C@@H](CO)C(=O)N[C@@H](Cc2ccccc2)C(=O)N[C@@H](CCCN=C(N)N)C(N)=O)NC(=O)CNC(=O)[C@H](CC(C)C)NC(=O)CNC(=O)[C@H]1N` (stereo in doubt; 9b), the figures for the Relative potency (in the assay filed under Oryctolagus cuniculus; in assay [1]) were 0.0053 and 2.2, respectively. With `CC[C@H](C)[C@@H]1NC(=O)[C@H](CCCN=C(N)N)NC(=O)[C@H](CC(=O)O)NC(=O)[C@H]([C@@H](C)CC)NC(=O)[C@H](CCCN=C(N)N)NC(=O)[C@@H](CCSCNC(C)=O)NC(=O)CNC(=O)[C@H](Cc2ccccc2)NC(=O)[C@@H](NC(=O)[C@H](CO)NC(=O)[C@@H](N)CO)CSSC[C@@H](C(=O)N[C@@H](CC(N)=O)C(=O)N[C@@H](CO)C(=O)N[C@@H](Cc2ccccc2)C(=O)N[C@@H](CCCN=C(N)N)C(N)=O)NC(=O)CNC(=O)[C@H](CC(C)C)NC(=O)CNC(=O)[C@@H](CCSCNC(C)=O)NC(=O)[C@H](CCC(N)=O)NC(=O)[C@H](C)NC(=O)CNC1=O`, the Relative potency (in the assay filed under Oryctolagus cuniculus; in assay [1]) was 0.84 each time. Regarding `CC[C@H](C)[C@@H]1NC(=O)[C@H](CCCN=C(N)N)NC(=O)[C@H](CC(=O)O)NC(=O)[C@H]([C@@H](C)CC)NC(=O)[C@H](CCCN=C(N)N)NC(=O)[C@@H](CSCNC(C)=O)NC(=O)CNC(=O)[C@H](Cc2ccccc2)NC(=O)[C@@H](NC(=O)[C@H](CO)NC(=O)[C@@H](N)CO)CSSC[C@@H](C(=O)NCC(=O)N[C@@H](CC(C)C)C(=O)NCC(=O)N[C@@H](CSCNC(C)=O)C(=O)N[C@@H](CC(N)=O)C(=O)N[C@@H](CO)C(=O)N[C@@H](Cc2ccccc2)C(=O)N[C@@H](CCCN=C(N)N)C(N)=O)NC(=O)[C@H](CCC(N)=O)NC(=O)[C@H](C)NC(=O)CNC1=O`, the Relative potency amounted to 0.014 in the assay listed under Oryctolagus cuniculus and 3.1 in assay [1]. On the same counts, the results for `CC[C@H](C)[C@H]1NC(=O)[C@H](CCCN=C(N)N)NC(=O)[C@H](CC(=O)O)NC(=O)[C@@H]([C@@H](C)CC)NC(=O)[C@H](CCCN=C(N)N)NC(=O)[C@H](CSCNC(C)=O)NC(=O)CNC(=O)[C@@H](Cc2ccccc2)NC(=O)[C@H](NC(=O)[C@H](CO)NC(=O)[C@@H](N)CO)CSSC[C@H](C(=O)N[C@@H](CC(N)=O)C(=O)N[C@@H](CO)C(=O)N[C@@H](Cc2ccccc2)C(=O)N[C@@H](CCCN=C(N)N)C(N)=O)NC(=O)CNC(=O)[C@@H](CC(C)C)NC(=O)CNC(=O)[C@H](CSCNC(C)=O)NC(=O)[C@H](CCC(N)=O)NC(=O)[C@@H](C)NC(=O)CNC1=O` are 0.48 and 0.48. The corresponding values for `CC[C@H](C)[C@@H]1NC(=O)[C@H](CCCN=C(N)N)NC(=O)[C@H](CC(=O)O)NC(=O)[C@H]([C@@H](C)CC)NC(=O)[C@H](CCCN=C(N)N)NC(=O)[C@@H](CSCNC(C)=O)NC(=O)CNC(=O)[C@H](Cc2ccccc2)NC(=O)[C@@H](NC(=O)[C@H](CO)NC(=O)[C@@H](N)CO)CSSC[C@@H](C(=O)N[C@@H](CC(N)=O)C(=O)N[C@@H](CO)C(=O)N[C@@H](Cc2ccccc2)C(=O)N[C@@H](CCCN=C(N)N)C(N)=O)NC(=O)CNC(=O)[C@H](CC(C)C)NC(=O)CNC(=O)[C@H](CO)NC(=O)[C@H](CCC(N)=O)NC(=O)[C@H](C)NC(=O)CNC1=O` are 4.3 and 4.3. In the case of `CC[C@H](C)[C@@H]1NC(=O)[C@H](CCCN=C(N)N)NC(=O)[C@H](CC(=O)O)NC(=O)[C@H]([C@@H](C)CC)NC(=O)[C@H](CCCN=C(N)N)NC(=O)[C@@H](CSCNC(C)=O)NC(=O)CNC(=O)[C@H](Cc2ccccc2)NC(=O)[C@@H](NC(=O)[C@H](CO)NC(=O)[C@@H](N)CO)CSSC[C@@H](C(=O)N[C@@H](CC(N)=O)C(=O)N[C@@H](CO)C(=O)N[C@@H](Cc2ccccc2)C(=O)N[C@@H](CCCN=C(N)N)C(N)=O)NC(=O)CNC(=O)[C@H](CC(C)C)NC(=O)CNC(=O)[C@@H](CSCNC(C)=O)NC(=O)[C@H](CCC(N)=O)NC(=O)[C@H](C)NC(=O)CNC1=O`, the Relative potency in assay [2] came out at 0.044. As to `CC[C@H](C)[C@H]1NC(=O)[C@H](CCCN=C(N)N)NC(=O)[C@H](CC(=O)O)NC(=O)[C@@H]([C@@H](C)CC)NC(=O)[C@H](CCCN=C(N)N)NC(=O)CNC(=O)CNC(=O)[C@@H](Cc2ccccc2)NC(=O)[C@H](NC(=O)[C@H](CO)NC(=O)[C@@H](N)CO)CSSC[C@H](C(=O)N[C@@H](CC(N)=O)C(=O)N[C@@H](CO)C(=O)N[C@@H](Cc2ccccc2)C(=O)N[C@@H](CCCN=C(N)N)C(N)=O)NC(=O)CNC(=O)[C@@H](CC(C)C)NC(=O)CNC(=O)[C@@H](CO)NC(=O)[C@H](CCC(N)=O)NC(=O)[C@@H](C)NC(=O)CNC1=O`, the Relative potency (in the assay filed under Oryctolagus cuniculus; in assay [1]) was 3.2 throughout. `CC[C@H](C)[C@H]1NC(=O)[C@H](CCCN=C(N)N)NC(=O)[C@H](CC(=O)O)NC(=O)[C@@H]([C@@H](C)CC)NC(=O)[C@H](CCCN=C(N)N)NC(=O)[C@@H](CSCNC(C)=O)NC(=O)CNC(=O)[C@@H](Cc2ccccc2)NC(=O)[C@H](NC(=O)[C@H](CO)NC(=O)[C@@H](N)CO)CSSC[C@H](C(=O)N[C@@H](CC(N)=O)C(=O)N[C@@H](CO)C(=O)N[C@@H](Cc2ccccc2)C(=O)N[C@@H](CCCN=C(N)N)C(N)=O)NC(=O)CNC(=O)[C@@H](CC(C)C)NC(=O)CNC(=O)[C@@H](CSCNC(C)=O)NC(=O)[C@H](CCC(N)=O)NC(=O)[C@@H](C)NC(=O)CNC1=O`: the Relative potency (in the assay filed under Oryctolagus cuniculus; in assay [1]) was 0.91 throughout. In turn, `CC[C@H](C)[C@@H]1NC(=O)[C@H](CCCN=C(N)N)NC(=O)[C@H](CC(=O)O)NC(=O)[C@H]([C@@H](C)CC)NC(=O)[C@H](CCCN=C(N)N)NC(=O)[C@H](CCSCNC(C)=O)NC(=O)CNC(=O)[C@H](Cc2ccccc2)NC(=O)[C@@H](NC(=O)[C@H](CO)NC(=O)[C@@H](N)CO)CSSC[C@@H](C(=O)N[C@@H](CC(N)=O)C(=O)N[C@@H](CO)C(=O)N[C@@H](Cc2ccccc2)C(=O)N[C@@H](CCCN=C(N)N)C(N)=O)NC(=O)CNC(=O)[C@H](CC(C)C)NC(=O)CNC(=O)[C@H](CCSCNC(C)=O)NC(=O)[C@H](CCC(N)=O)NC(=O)[C@H](C)NC(=O)CNC1=O` registered a Relative potency in assay [2] of 0.068. Molecule `CC[C@H](C)[C@@H]1NC(=O)[C@H](CCCN=C(N)N)NC(=O)[C@H](CC(=O)O)NC(=O)[C@H]([C@@H](C)CC)NC(=O)[C@H](CCCN=C(N)N)NC(=O)[C@H](CSCNC(C)=O)NC(=O)CNC(=O)[C@H](Cc2ccccc2)NC(=O)[C@@H](NC(=O)[C@H](CO)NC(=O)[C@@H](N)CO)CSSC[C@@H](C(=O)N[C@@H](CC(N)=O)C(=O)N[C@@H](CO)C(=O)N[C@@H](Cc2ccccc2)C(=O)N[C@@H](CCCN=C(N)N)C(N)=O)NC(=O)CNC(=O)[C@H](CC(C)C)NC(=O)CNC(=O)[C@H](CSCNC(C)=O)NC(=O)[C@H](CCC(N)=O)NC(=O)[C@H](C)NC(=O)CNC1=O` gave a Relative potency in assay [2] of 0.43.

Molecule `CC[C@H](C)[C@@H]1NC(=O)[C@H](CCCN=C(N)N)NC(=O)[C@H](CC(=O)O)NC(=O)[C@H]([C@@H](C)CC)NC(=O)[C@H](CCCN=C(N)N)NC(=O)[C@H](CCSCNC(C)=O)NC(=O)CNC(=O)[C@H](Cc2ccccc2)NC(=O)[C@@H](NC(=O)[C@H](CO)NC(=O)[C@@H](N)CO)CSSC[C@@H](C(=O)N[C@@H](CC(N)=O)C(=O)N[C@@H](CO)C(=O)N[C@@H](Cc2ccccc2)C(=O)N[C@@H](CCCN=C(N)N)C(N)=O)NC(=O)CNC(=O)[C@H](CC(C)C)NC(=O)CNC(=O)[C@H](CSCNC(C)=O)NC(=O)[C@H](CCC(N)=O)NC(=O)[C@H](C)NC(=O)CNC1=O` returned a Relative potency in assay [2] of 0.24. `CC[C@H](C)[C@@H]1NC(=O)[C@H](CCCN=C(N)N)NC(=O)[C@H](CC(=O)O)NC(=O)[C@H]([C@@H](C)CC)NC(=O)[C@H](CCCN=C(N)N)NC(=O)[C@H](CSCNC(C)=O)NC(=O)CNC(=O)[C@H](Cc2ccccc2)NC(=O)[C@@H](NC(=O)[C@H](CO)NC(=O)[C@@H](N)CO)CSSC[C@@H](C(=O)NCC(=O)N[C@@H](CC(C)C)C(=O)NCC(=O)N[C@@H](CSCNC(C)=O)C(=O)N[C@@H](CC(N)=O)C(=O)N[C@@H](CO)C(=O)N[C@@H](Cc2ccccc2)C(=O)N[C@@H](CCCN=C(N)N)C(N)=O)NC(=O)[C@H](CCC(N)=O)NC(=O)[C@H](C)NC(=O)CNC1=O`: in assay [2], the Relative potency came out at 0.042. Regarding `CC[C@H](C)[C@@H]1NC(=O)[C@H](CCCN=C(N)N)NC(=O)[C@H](CC(=O)O)NC(=O)[C@H]([C@@H](C)CC)NC(=O)[C@H](CCCN=C(N)N)NC(=O)[C@@H]2CCSSC[C@H](NC(=O)[C@H](CCC(N)=O)NC(=O)[C@H](C)NC(=O)CNC1=O)C(=O)NCC(=O)N[C@@H](CC(C)C)C(=O)NCC(=O)N[C@H](C(=O)N[C@@H](CC(N)=O)C(=O)N[C@@H](CO)C(=O)N[C@@H](Cc1ccccc1)C(=O)N[C@@H](CCCN=C(N)N)C(N)=O)CSSC[C@H](NC(=O)[C@H](CO)NC(=O)[C@@H](N)CO)C(=O)N[C@@H](Cc1ccccc1)C(=O)NCC(=O)N2` (H-SSCFG[hCys]RIDRIGAQCGLGCNSFR-NH2; disulfide 3-19, 6-15), in assay [2], the Relative potency is 0.049. Molecule `CC[C@H](C)[C@@H]1NC(=O)[C@H](CCCN=C(N)N)NC(=O)[C@H](CC(=O)O)NC(=O)[C@H]([C@@H](C)CC)NC(=O)[C@H](CCCN=C(N)N)NC(=O)[C@H](CSCNC(C)=O)NC(=O)CNC(=O)[C@H](Cc2ccccc2)NC(=O)[C@@H](NC(=O)[C@H](CO)NC(=O)[C@@H](N)CO)CSSC[C@@H](C(=O)N[C@@H](CC(N)=O)C(=O)N[C@@H](CO)C(=O)N[C@@H](Cc2ccccc2)C(=O)N[C@@H](CCCN=C(N)N)C(N)=O)NC(=O)CNC(=O)[C@H](CC(C)C)NC(=O)CNC(=O)[C@H](CO)NC(=O)[C@H](CCC(N)=O)NC(=O)[C@H](C)NC(=O)CNC1=O` returned a Relative potency in assay [2] of 1.03.

Source of the values: ChEMBL document CHEMBL1124339, “Conformationally restricted analogues of atriopeptin(103-125)amide” (J Med Chem, 1989).
